Converted amounts (≈) assume the structure as drawn.
Experiments:
[1] = tested on: Plasmodium falciparum; assay: Antiplasmodial activity against multidrug-sensitive asexual blood stage Plasmodium falciparum NF54 strain assessed as reduction in parasite growth after 72 hrs by NBT reagent based LDH assay; format: functional, organism-based; settings: NF54, 72 h
[2] = tested on: Plasmodium falciparum; assay: Antiplasmodial activity against multidrug-resistant asexual blood stage Plasmodium falciparum K1 strain assessed as reduction in parasite growth after 72 hrs by NBT reagent based LDH assay; format: functional, organism-based; settings: K1, 72 h
How it was run: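 Asexual blood-stage K1 (multidrug-resistant) parasites were read out by the parasite lactate dehydrogenase (pLDH) assay. […] Most individual values varied less than 2× (maximum 3×).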

[3] = Aqueous solubility of compound in phosphate buffer saline at pH 6.5 incubated for 20 hrs under shaking condition by shake-flask method based HPLC-DAD analysis; format: physicochemical; settings: phosphate buffered saline
How it was run: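 Equilibrium aqueous solubility was measured at pH 6.5 using a miniaturized shake-flask method.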

[4] = Selectivity index, ratio of CC50 for cytotoxicity against CHO cells assessed as reduction in cell viability to IC50 for antiplasmodial activity against multidrug-sensitive Plasmodium falciparum NF54 assessed as reduction in parasite growth; format: toxicity, cell-based; settings: hamster, read-out: Ratio CC50/IC50
[5] = tested on: Plasmodium berghei; assay: Antiplasmodial activity against luciferase-expressing Plasmodium berghei sporozoites liver stage infected in human HepG2 cells expressing GFP-CD81 fusion protein incubated for 48 hrs by luciferase reporter gene based bioluminescence assay; format: functional, organism-based; settings: HepG2, 48 h
How it was run: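 Liver-stage activity was measured in vitro with rodent P. berghei sporozoites. Values are the mean of 3 technical replicates from the luciferase assay; individual values varied less than 2×.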

[6] = tested on: Plasmodium falciparum; assay: Antiplasmodial activity against early stage (I to III) Plasmodium falciparum NF54 gametocytes incubated for 48 hrs under hypoxia condition by luciferase reporter gene assay; format: functional, organism-based; settings: NF54, 48 h
[7] = tested on: Plasmodium falciparum; assay: Antiplasmodial activity against late stage (IV/V) Plasmodium falciparum NF54 gametocytes at 5 uM incubated for 48 hrs under hypoxia condition by luciferase reporter gene assay relative to control; format: functional
[8] = Tmax in Balb/C mouse at 5 mg/kg, po by LC-MS/MS analysis; format: ADME, organism-based; settings: in vivo
How it was run: (§1)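 Healthy Balb/c mice were given the compound i.v. or orally. Parameters come from non-compartmental analysis: AUC from 0 h to t_last, blood clearance, volume at steady state, terminal half-life, Tmax. Oral bioavailability F is derived from the i.v. and p.o. data.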

[9] = Cmax in Balb/C mouse at 2 mg/kg, iv by LC-MS/MS analysis; format: ADME, organism-based; design: route intravenous, dose 2 mg/kg; settings: in vivo
How it was run: (§2)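 Healthy Balb/c mice dosed i.v. or orally. Parameters come from non-compartmental analysis of compound concentration over time. […] Clearance is blood clearance (CL_b).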

[10] = Cmax in Balb/C mouse at 5 mg/kg, po by LC-MS/MS analysis; format: ADME, organism-based; design: route oral, dose 5 mg/kg; settings: in vivo; how it was run: as §2
[11] = Terminal half life in Balb/C mouse at 2 mg/kg, iv by LC-MS/MS analysis; format: ADME, organism-based; settings: in vivo, read-out: beta t1/2 (converted); how it was run: as §1
[12] = Terminal half life in Balb/C mouse at 5 mg/kg, po by LC-MS/MS analysis; format: ADME, organism-based; settings: in vivo, read-out: beta t1/2 (converted); how it was run: as §1
[13] = Clearance in Balb/C mouse blood at 2 mg/kg, iv by LC-MS/MS analysis; format: ADME, organism-based; settings: whole blood; how it was run: as §2
[14] = Volume of distribution at steady state in Balb/C mouse at 2 mg/kg, iv by LC-MS/MS analysis; format: ADME, organism-based; settings: in vivo, read-out: Vdss; how it was run: as §1
[15] = AUC (0 to t) in Balb/C mouse at 2 mg/kg, iv by LC-MS/MS analysis; format: ADME, organism-based; design: dose 2 mg/kg; settings: in vivo; how it was run: as §2
[16] = AUC (0 to t) in Balb/C mouse at 5 mg/kg, po by LC-MS/MS analysis; format: ADME, organism-based; design: dose 5 mg/kg; settings: in vivo; how it was run: as §2
[17] = Oral bioavailability in Balb/C mouse at 5 mg/kg by LC-MS/MS analysis; format: ADME, organism-based; settings: in vivo; how it was run: as §1
[18] = Ratio of unbound average drug concentration in Balb/c mouse at 5 mg/kg, po measured at 24 hrs to IC50 for antiplasmodial activity against multidrug-sensitive Plasmodium falciparum NF54 asexual blood stage assessed as reduction in parasite growth after 72 hrs by LDH assay; format: organism-based; settings: in vivo
[19] = tested on: CHO; assay: Cytotoxicity against CHO cells assessed as reduction in cell viability by MTT assay; format: cell-based, Cricetulus griseus; settings: chinese hamster
How it was run: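 Cytotoxicity was measured in Chinese hamster ovary (CHO) cells and reported as CC50. The selectivity index is CC50 divided by NF54 IC50.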

[20] = target: Voltage-gated inwardly rectifying potassium channel KCNH2 (Homo sapiens, UniProt Q12809); assay: Inhibition of human ERG by patch clamp method
Voltage-gated inwardly rectifying potassium channel KCNH2, sequence (Q12809 whole entry): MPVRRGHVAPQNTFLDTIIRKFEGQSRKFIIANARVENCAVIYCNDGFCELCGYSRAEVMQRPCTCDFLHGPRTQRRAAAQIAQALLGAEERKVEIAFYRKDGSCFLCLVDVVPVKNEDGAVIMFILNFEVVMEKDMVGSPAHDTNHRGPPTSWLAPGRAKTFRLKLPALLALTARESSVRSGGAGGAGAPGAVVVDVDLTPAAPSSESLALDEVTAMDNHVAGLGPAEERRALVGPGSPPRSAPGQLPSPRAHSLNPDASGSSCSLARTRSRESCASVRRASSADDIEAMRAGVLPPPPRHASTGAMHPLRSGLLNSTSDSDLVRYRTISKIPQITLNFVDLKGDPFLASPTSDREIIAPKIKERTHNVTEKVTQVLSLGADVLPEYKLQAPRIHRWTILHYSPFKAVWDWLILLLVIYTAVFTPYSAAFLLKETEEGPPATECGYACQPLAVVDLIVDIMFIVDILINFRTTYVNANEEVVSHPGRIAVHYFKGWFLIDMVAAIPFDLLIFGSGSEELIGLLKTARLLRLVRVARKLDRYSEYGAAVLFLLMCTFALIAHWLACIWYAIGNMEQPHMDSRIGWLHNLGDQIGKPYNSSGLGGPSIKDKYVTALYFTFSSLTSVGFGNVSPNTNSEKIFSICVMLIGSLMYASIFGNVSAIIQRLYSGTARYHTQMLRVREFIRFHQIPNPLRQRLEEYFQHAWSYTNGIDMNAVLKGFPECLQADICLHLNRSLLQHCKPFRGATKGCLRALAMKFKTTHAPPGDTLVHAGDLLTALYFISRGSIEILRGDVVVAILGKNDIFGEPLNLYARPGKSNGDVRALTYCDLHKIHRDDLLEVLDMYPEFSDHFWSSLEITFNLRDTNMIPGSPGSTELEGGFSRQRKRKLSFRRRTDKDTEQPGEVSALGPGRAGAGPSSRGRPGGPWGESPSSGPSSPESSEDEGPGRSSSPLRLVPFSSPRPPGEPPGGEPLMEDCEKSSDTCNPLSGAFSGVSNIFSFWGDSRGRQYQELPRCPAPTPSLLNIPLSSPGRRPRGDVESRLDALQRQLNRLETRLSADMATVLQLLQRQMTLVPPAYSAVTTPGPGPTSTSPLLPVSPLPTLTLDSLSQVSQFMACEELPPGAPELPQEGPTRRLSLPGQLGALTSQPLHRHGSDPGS

[21] = tested on: Hemozoin; assay: Inhibition of beta-hematin formation assessed as reduction in hemozoin formation incubated for 5 hrs by NP40 detergent-mediated assay
How it was run: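 Synthetic hemozoin (β-hematin) formation is driven by the detergent Nonidet P-40. Pyridine is then added to detect unreacted hematin. IC50 is derived from this read-out.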

[22] = Cmax in Balb/C mouse at 20 mg/kg, po by LC-MS/MS analysis; format: ADME, organism-based; design: route oral, dose 20 mg/kg; settings: in vivo; how it was run: as §2
[23] = Tmax in Balb/C mouse at 20 mg/kg, po by LC-MS/MS analysis; format: ADME, organism-based; settings: in vivo; how it was run: as §1
[24] = Terminal half life in Balb/C mouse at 20 mg/kg, po by LC-MS/MS analysis; format: ADME, organism-based; settings: in vivo, read-out: beta t1/2 (converted); how it was run: as §1
[25] = AUC (0 to t) in Balb/C mouse at 20 mg/kg, po by LC-MS/MS analysis; format: ADME, organism-based; design: dose 20 mg/kg; settings: in vivo; how it was run: as §2
[26] = Oral bioavailability in Balb/C mouse at 20 mg/kg by LC-MS/MS analysis; format: ADME, organism-based; settings: in vivo; how it was run: as §1
[27] = Ratio of unbound average drug concentration in Balb/c mouse at 20 mg/kg, po measured at 24 hrs to IC50 for antiplasmodial activity against multidrug-sensitive Plasmodium falciparum NF54 asexual blood stage assessed as reduction in parasite growth after 72 hrs by LDH assay; format: organism-based; settings: in vivo
[28] = Selectivity ratio of IC50 for antiplasmodial activity against luciferase-expressing Plasmodium berghei sporozoites liver stage infected in human HepG2 cells expressing GFP-CD81 fusion protein to IC50 for antiplasmodial activity against multidrug-sensitive Plasmodium falciparum NF54; format: functional

Fc1ccc(-c2nc3c(N4CCCN(CC5CC5)CC4)nccc3[nH]2)cc1F
IC50 [1]: 20 nM | IC50 [2]: 77 nM | solubility thermodynamic at 20 h [3]: 200 µM (≈ 76.7 µg/mL) | selectivity ratio [4]: 850 | IC50 [5]: 17000 nM | IC50 [6]: 5300 nM | inhibition at 5 µM [7]: 48%

CN1CCN(c2nccc3nc(-c4ccc(F)c(F)c4)[nH]c23)CC1
Tmax [8]: 0.7 h | IC50 [1]: 240 nM | IC50 [2]: 500 nM | solubility thermodynamic at 20 h [3]: 130 µM (≈ 42.8 µg/mL) | Cmax [9]: 1000 nM | Cmax [10]: 1100 nM | half-life [11]: 5.9 h | half-life [12]: 5.4 h | clearance [13]: 27.3 mL/min/kg | Vd [14]: 9 L/kg | AUCt [15]: 3.58 µM·h | AUCt [16]: 3.25 µM·h | bioavailability [17]: 36% | Ratio [18]: 0.1

Cc1cc2[nH]c(-c3cc(F)cc(F)c3)nc2c(N2CCC(CN3CCN(C)CC3)CC2)n1
IC50 [1]: 12 nM | IC50 [2]: 21 nM | solubility thermodynamic at 20 h [3]: 200 µM (≈ 88.1 µg/mL) | CC50 [19]: 1900 nM | IC50 [20]: > 30000 nM | selectivity ratio [4]: 160 | IC50 [21]: 15000 nM

Fc1ccc(-c2nc3c(N4CCC(CN5CCOCC5)CC4)nccc3[nH]2)cc1F
IC50 [1]: 51 nM | IC50 [2]: 120 nM | solubility thermodynamic at 20 h [3]: 85 µM (≈ 35.1 µg/mL) | CC50 [19]: 35000 nM | IC50 [20]: ≤ 3000 nM | selectivity ratio [4]: 690 | IC50 [5]: 290 nM | IC50 [6]: 1300 nM | inhibition at 5 µM [7]: 0% | Cmax [9]: 300 nM | Cmax [22]: 3700 nM | Tmax [23]: 0.7 h | half-life [11]: 25.8 h | half-life [24]: 13.5 h | clearance [13]: 19.6 mL/min/kg | Vd [14]: 20 L/kg | AUCt [15]: 4.17 µM·h | AUCt [25]: 34.6 µM·h | bioavailability [26]: 83% | Ratio [27]: 4.6 | Ratio IC50 [28]: <=6
